SIAE primary = inhibitors of human sialic acid acetylesterase SIAE; inhibition, % at 9.66 µM; Q9HAT2; AID 1053197; actives 0.69% (n = 370,000); SIAE FP-Rh probe binding, fluorescence polarization;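 active = inhibition above a cutoff: mean of compounds within the control limits plus 3 SD of those, cut at about 17% in these data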;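 note: 0% = plate median of compound wells and 100% = probe without SIAE protein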
LEDGF integ inh = blocks HIV-1 LEDGF/p75-dependent DNA integration | inhibition, % at 3.7 µM | TR-FRET IN-LEDGF/p75 DNA integration, Eu/Cy5 | AID 743269 | actives 0.64% (n = 370,000);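 active = inhibition above the screen-wide mean plus 3 SD, cut at about 13% in these data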;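 note: signal is the Cy5 over europium emission ratio at 671 and 618 nm; 0% = plate median of compound wells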
MBD2 DNA inh = MBD2-methylated oligo binding inhibition | Q9UBB5 | TR-FRET, MBD2 binding to methylated oligonucleotide | inhibition, % at 4.4 µM | actives 0.31% (n = 370,000) | AID 686964; in the data active = inhibition above about 13%
TDP2 inh = TDP2 (human) inhibition, absorbance primary screen. O95551. recombinant TDP2, T5PNP hydrolysis, p-nitrophenol absorbance 415 nm. inhibition, % at 12.8 µM. actives 0.34% (n = 370,000);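 active = inhibition above the mean of all tested compounds plus 3 SD, set per campaign, cut at about 25% in these data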;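 note: 0% = DMSO with enzyme and 100% = buffer with substrate but no TDP2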
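Evaluation: % inhibition relative to enzyme-containing and enzyme-free wells. Material: recombinant human TDP2. Benchmarks: enzyme-free and DMSO wells. Timing: enzyme reaction with compound for 2 h at 37 °C. Compound dosing: 12.8 µM only. Measured by: p-Nitrophenol epi absorbance. Reagent: T5PNP substrate at 5 mM, a TopII-DNA adduct mimic. Replication: single well per compound.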
UHRF1 binding = human UHRF1 methylated DNA binding inhibitors. UHRF1 binding to methylated oligo, TR-FRET. inhibition, % at 4.4 µM. actives 0.75% (n = 370,000); in the data active = inhibition above about 21%;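 note: UHRF1 SRA domain binding a hemimethylated CpG hairpin DNA probe; 0% = median of test compound wells and 100% = reference inhibitor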
PRMT1 inh = PRMT1 (human) inhibition, primary screen. Q99873. recombinant PRMT1, activity-based probe fluorescence polarization. inhibition, % at 2.79 µM. actives 1.3% (n = 370,000). AID 652257;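 active = inhibition above about 21% made by adding two undisclosed values, limit read from the data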
Target sequence (Q99873 whole entry, looked up): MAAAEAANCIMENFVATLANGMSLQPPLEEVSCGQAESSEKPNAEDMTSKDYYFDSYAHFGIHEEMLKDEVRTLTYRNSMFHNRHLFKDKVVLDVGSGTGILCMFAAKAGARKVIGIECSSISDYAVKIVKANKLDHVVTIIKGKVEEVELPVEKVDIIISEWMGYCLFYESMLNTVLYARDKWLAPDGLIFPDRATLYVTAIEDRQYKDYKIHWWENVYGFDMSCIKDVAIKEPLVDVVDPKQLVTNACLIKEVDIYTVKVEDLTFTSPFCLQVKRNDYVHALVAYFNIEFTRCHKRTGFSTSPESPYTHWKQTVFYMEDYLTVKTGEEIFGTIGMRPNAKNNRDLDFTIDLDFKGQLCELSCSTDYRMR
* hit, by the source's call; i = inactive. Sampled rows, rich in hits. Any-hit rate of the full collection: about 3.3%.

SMILES	SIAE primary	LEDGF integ inh	MBD2 DNA inh	TDP2 inh	UHRF1 binding	PRMT1 inh
CCN(CC)c1ccc(N=Cc2c(O)n(-c3ccccc3)c(=O)[nH]c2=O)cc1	9	12	-4	1	3	25*
CC12Cc3cn[nH]c3C=C1CCC1C2CCC2(C)C1CCC2(C)O (stereo unspecified)	-1	-2	-3	-5	-1	0
CN(C)[C@@H]1C(=O)C(C(N)=O)=C(O)[C@@]2(O)C(=O)C3=C(O)c4c(O)cccc4[C@@](C)(O)[C@H]3[C@H](O)[C@@H]12	10	61*	35*	12	67*	61*
C[CH2][Hg][S]c1ccccc1C(=O)O	9	i	8	0	7	84*
S=P(N1CCOCC1)(N1CC1)N1CC1	1	-1	-3	-4	0	4
Cc1ccc(C(=O)NCCN2CCC3(CC2)C(=O)NCN3c2ccccc2)cc1	7	2	-3	3	-3	-3
COC(=O)C1(N(C)c2ccccc2)CCN(Cc2ccccc2)CC1	-2	-3	-7	9	-1	-1
Cc1ccc(OCCOc2cccc(C=C3C(=O)NC(=O)NC3=O)c2)cc1	-1	5	-9	-2	-5	22*
COC(=O)[C@@]1(C#N)[C@@H]2C=CC(C(C)=O)=CN2[C@@H](C(N)=O)[C@@H]1c1ccc(F)cc1	4	0	-4	3	25*	19
CN1c2ccc(Br)cc2[C@H]2NCC[C@H]2[C@H]1CO	-5	-4	-2	-1	-4	2
O=C1C(Cl)=CC(=Nc2ccc(O)cc2)C=C1Cl	21*	8	-9	4	-6	22*
CCn1nc(/C=C/c2ccccc2)nc2c(=O)n(C)c(=O)nc1-2	4	-35	5	79*	7	-7
COC(=O)C1=C(c2ccc(F)cc2OCc2ccccc2)C[C@@H]2CC[C@H]1N2C(=O)NCCN1CCOCC1	4	19*	2	0	-3	-2
O=C1NC(=O)N(c2ccccc2F)C(=O)/C1=C/c1ccc(Sc2nc3ccccc3[nH]2)o1	-473	22*	-5	10	9	25*
CC(C)NC1(c2ccccc2)CCCCC1	-5	4	4	-8	0	0
Clc1ccc(CNCCc2ccc3c(c2)OCO3)cc1	4	3	0	8	-1	-4
CCc1ccccc1NC(=O)CSc1nnc([C@@H](N)Cc2c[nH]c3ccccc23)o1	6	-1	-4	8	-3	24*
CC(=O)C1C(N2CC2)CC2C3CC=C4CC(O)CCC4(C)C3CCC21C (stereo unspecified)	-2	2	3	-15	4	-4
Cn1c(O)c(/C=C2\C=c3ccccc3=NC2=O)c(=O)n(C)c1=O	6	-2	-5	12	75*	9
O=C1NC(=O)N(Cc2ccco2)C(=O)/C1=C\c1cccn1CCOc1ccc(Cl)cc1	-7	61*	2	16	55*	19
O=C(O)c1cccc2c1NC(C(=O)O)C1CC(Sc3ccccc3[N+](=O)[O-])C(Cl)C21 (stereo unspecified)	61*	52*	21*	17	62*	81*
CCC(NC(=O)OCc1ccccc1)P(=O)(Oc1ccccc1)Oc1ccccc1 (stereo unspecified)	-3	1	-6	3	1	0
CC(Cc1cccs1)NCc1ccccc1 (stereo unspecified)	-2	-2	0	-2	29*	-1
CC(C)(C)n1nnnc1C(c1cc2ccccc2o1)N1CCC2(CC1)C(=O)NCN2c1ccccc1 (stereo unspecified)	-9	3	-1	-3	-1	-1
CNCCc1ccc(O)c(O)c1	5	12	6	-2	6	21*
COc1ccc(CN2C(=O)NC(=O)/C(=C\c3cc(OC)c(OC)c(OC)c3)C2=O)cc1	4	-2	-6	6	-5	8
